# Data taken from ChEMBL document CHEMBL1144552, “Synthesis and antitumor activities of a series of novel quinoxalinhydrazides” (Bioorg Med Chem, 2007).
# Activity calls are given as the source filed them. The rule behind the calls is not given here.
# What was measured:
# [1] = tested on: HCT-116; assay: Cytotoxicity against p53 deficient human HCT116 cells after 72 hrs by MTT assay; assay type: cell-based; conditions: HCT-116, 72 h
# Summary of the method: (§1)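 Monolayer cultures in RPMI 1640 with 10% FBS and 2 mmol/L L-glutamine, 37 °C, 5% CO2, used in exponential growth and checked for mycoplasma by PCR. Cells were seeded in 96-well plates, allowed to attach, then exposed continuously to drug for 72 h. MTT (final 0.5 mg/mL) was added for 4 h at 37 °C, formazan dissolved in DMSO, absorbance read at 570 nm. Triplicate.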
# [2] = tested on: HCT-116; assay: Cytotoxicity against human HCT116 cells expressing p53 gene after 72 hrs by MTT assay; assay type: cell-based; conditions: HCT-116, 72 h; summary of the method: as §1
# [3] = tested on: MDA-MB-435; assay: Cytotoxicity against human MDA-MB-435 cells after 72 hrs by MTT assay; assay type: cell-based; conditions: MDA-MB-435, 72 h; summary of the method: as §1
# [4] = tested on: HT-29; assay: Cytotoxicity against human HT29 cells after 72 hrs by MTT assay; assay type: cell-based; conditions: HT-29, 72 h; summary of the method: as §1
# [5] = tested on: MDA-MB-435; assay: Inhibition of colony formation of human MDA-MB-435 cells at >=1 uM after 24 hrs; assay type: functional, cell-based
# Summary of the method: (§2)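 Cells were plated at 100 cells/well in 6-well plates and allowed to attach. Serial dilutions were added the next day for 24 h exposure. Cells were then washed in PBS and grown in drug-free medium for 8–10 days until colonies formed. Colonies were fixed in 1% glutaraldehyde for 30 min, stained with 2% crystal violet for 30 min, imaged and counted. Means of at least three independent experiments.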
# [6] = tested on: HCT-116; assay: Inhibition of colony formation of p53 deficient human HCT116 cells at >=1 uM after 24 hrs; assay type: functional, cell-based; summary of the method: as §2
# [7] = tested on: LNCaP; assay: Cytotoxicity against human LNCap cells after 72 hrs by MTT assay; assay type: cell-based; summary of the method: as §1
# [8] = tested on: LNCaP; assay: Inhibition of colony formation of human LNCap cells at >=1 uM after 24 hrs; assay type: functional, cell-based; summary of the method: as §2
# [9] = tested on: HT-29; assay: Inhibition of colony formation of human HT29 cells at >=1 uM after 24 hrs; assay type: functional, cell-based; summary of the method: as §2
# [10] = tested on: HCT-116; assay: Inhibition of colony formation of p53 expressing human HCT116 cells at >=1 uM after 24 hrs; assay type: functional, cell-based; summary of the method: as §2
Structure (SMILES),IC50 [1] [µM],IC50 [2] [µM],IC50 [3] [µM],IC50 [4] [µM],Activity [5],Activity [6],IC50 [7] [µM],Activity [8],Activity [9],Activity [10]
O=C(NNc1nc2ccccc2n2cccc12)c1cc2ccccc2[nH]1,> 20,> 20,> 20,> 20,–,–,–,–,–,–
O=C(NNc1nc2cc(F)ccc2n2cccc12)c1cccnc1,> 20,> 20,> 20,> 20,–,–,–,–,–,–
NCCC(=O)NNc1nc2ccccc2n2cccc12,> 20,> 20,> 20,> 20,–,–,–,–,–,–
O=C(NNc1nc2ccccc2n2cccc12)c1ccc2cc[nH]c2c1,> 20,> 20,> 20,> 20,–,–,–,–,–,–
O=C(NNc1nc2cc(F)ccc2n2cccc12)c1ccccc1F,> 20,> 20,> 20,> 20,–,–,–,–,–,–
O=C(NNc1nc2cccc(F)c2n2cccc12)c1cnccn1,0.3,0.4,3,0.3,Active,Active,0.4,Active,Active,Active
COc1ccccc1C(=O)NNc1nc2ccccc2n2cccc12,> 20,> 20,> 20,> 20,–,–,–,–,–,–
O=C(NNc1nc2cc(F)ccc2n2cccc12)c1cnc2ccccc2n1,11,8,15,13,–,–,–,–,–,–
O=C(NNc1nc2cc(F)ccc2n2cccc12)c1cnccn1,0.9,0.6,4,0.9,–,–,0.4,–,–,–
O=C(NNc1nc2ccccc2n2cccc12)C1CSCN1 (centres undefined),10,15,> 20,14,–,–,–,–,–,–
O=C(NNc1nc2cc(F)ccc2n2cccc12)c1ccccn1,> 20,> 20,> 20,17,–,–,> 20,–,–,–
O=C(NNc1nc2cc(F)ccc2n2cccc12)c1cccs1,> 20,> 20,> 20,> 20,–,–,–,–,–,–
O=C(NNc1nc2ccccc2n2cccc12)c1c[nH]c2ccccc12,> 20,> 20,> 20,> 20,–,–,–,–,–,–
O=C(NNc1nc2cc(F)ccc2n2cccc12)c1ccco1,> 20,> 20,> 20,> 20,–,–,–,–,–,–
